Measurements: ChEMBL document CHEMBL5724801, “EUbOPEN Chemogenomics Library - Multiplex” (2024)
Values joined by “and” are separate entries in the source; they are usually repeats but may differ in a detail not shown here. Identical values can stand only once.

Experiments:
[1] = test system: U2OS; assay: Multiplex assay against U2OS; format: toxicity, cell-based; settings: human
Procedure, shortened: (§1)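 Hoechst33342, BioTracker Green Microtubule Cytoskeleton Dye, MitoTracker Red and Annexin V Alexa Fluor 680 were added to live cells at seeding, and imaging on a CQ1 microscope at 37°C and 5% CO2 followed compound addition. Gating by CellPathfinder machine learning separated cells into Hoechst high-intensity objects or normal cells, then normal cells into healthy, pyknosed or fragmented nuclei, then pyknosed cells into mitotic or apoptotic. Per cents of healthy-nucleus cells are reported for the tubulin, mitochondrial-mass and membrane-permeability phenotypes.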

[2] = test system: HEK-293T; assay: Multiplex assay against HEK293T; format: toxicity, cell-based; settings: human; procedure, shortened: as §1
[3] = 12 h, 1 µM, compound concentration 1 uM
[4] = 12 h, 10 µM, compound concentration 10 uM
[5] = 24 h, 1 µM, compound concentration 1 uM
[6] = 24 h, 10 µM, compound concentration 10 uM
[7] = 48 h, 1 µM, compound concentration 1 uM
[8] = 48 h, 10 µM, compound concentration 10 uM

SMILES: CCn1cnc2c(-c3ccc(F)c(-c4ccc(S(=O)(=O)CC)cc4OC)c3)cnnc21 [DARIGABAT]
- Population Apoptotic (%) [1, 3]: 18.37% and 38.1%
- Population Fragmented Nuclei (%) [1, 3]: 2.41% and 2.26%
- Population Healthy Nuclei (%) [1, 3]: 84.49% and 81.95%
- Population Hoechst High Intensity Objects (%) [1, 3]: 0%
- Population Membrane Permeable-Phenotype (%) [1, 3]: 0.95% and 3.67%
- Population Mitochondria Different-Phenotype (%) [1, 3]: 0% and 6.42%
- Population Mitotic Cells (%) [1, 3]: 81.63% and 61.9%
- Population Normal (%) [1, 3]: 100%
- Population Pyknosed Nuclei (%) [1, 3]: 13.1% and 15.79%
- Population Tubulin-Different-Phenotype (%) [1, 3]: 1.58% and 0.92%
- Total Cell Count [1, 3]: 374 and 133
- Population Apoptotic (%) [1, 4]: 35.44% and 27.5%
- Population Fragmented Nuclei (%) [1, 4]: 2.35% and 3.87%
- Population Healthy Nuclei (%) [1, 4]: 74.41% and 70.32%
- Population Hoechst High Intensity Objects (%) [1, 4]: 0% and 0.64%
- Population Membrane Permeable-Phenotype (%) [1, 4]: 3.95% and 3.67%
- Population Mitotic Cells (%) [1, 4]: 64.56% and 72.5%
- Population Normal (%) [1, 4]: 100% and 99.36%
- Population Pyknosed Nuclei (%) [1, 4]: 25.81%
- Total Cell Count [1, 4]: 340 and 156
- Population Apoptotic (%) [1, 5]: 28.12% and 48%
- Population Fragmented Nuclei (%) [1, 5]: 1.34% and 1.64%
- Population Healthy Nuclei (%) [1, 5]: 86.42% and 84.7%
- Population Hoechst High Intensity Objects (%) [1, 5]: 0%
- Population Membrane Permeable-Phenotype (%) [1, 5]: 0.66% and 4.52%
- Population Mitochondria Different-Phenotype (%) [1, 5]: 0% and 1.94%
- Population Mitotic Cells (%) [1, 5]: 71.88% and 52%
- Population Normal (%) [1, 5]: 100%
- Population Pyknosed Nuclei (%) [1, 5]: 12.24% and 13.66%
- Population Tubulin-Different-Phenotype (%) [1, 5]: 2.21% and 0%
- Total Cell Count [1, 5]: 523 and 183
- Population Apoptotic (%) [1, 6]: 49.55% and 36%
- Population Fragmented Nuclei (%) [1, 6]: 3.86% and 1.2%
- Population Healthy Nuclei (%) [1, 6]: 67.61% and 68.67%
- Population Hoechst High Intensity Objects (%) [1, 6]: 0%
- Population Membrane Permeable-Phenotype (%) [1, 6]: 3.04% and 5.26%
- Population Mitotic Cells (%) [1, 6]: 50.45% and 64%
- Population Normal (%) [1, 6]: 100%
- Population Pyknosed Nuclei (%) [1, 6]: 28.53% and 30.12%
- Population Tubulin-Different-Phenotype (%) [1, 6]: 11.79% and 2.63%
- Total Cell Count [1, 6]: 389 and 166
- Population Apoptotic (%) [1, 7]: 49.52% and 51.28%
- Population Fragmented Nuclei (%) [1, 7]: 5.85% and 2.9%
- Population Healthy Nuclei (%) [1, 7]: 81.07% and 82.97%
- Population Hoechst High Intensity Objects (%) [1, 7]: 0%
- Population Membrane Permeable-Phenotype (%) [1, 7]: 0.61% and 2.62%
- Population Mitochondria Different-Phenotype (%) [1, 7]: 0% and 3.49%
- Population Mitotic Cells (%) [1, 7]: 50.48% and 48.72%
- Population Normal (%) [1, 7]: 100%
- Population Pyknosed Nuclei (%) [1, 7]: 13.08% and 14.13%
- Population Tubulin-Different-Phenotype (%) [1, 7]: 1.84% and 0.87%
- Total Cell Count [1, 7]: 803 and 276
- Population Apoptotic (%) [1, 8]: 64.56% and 67.12%
- Population Fragmented Nuclei (%) [1, 8]: 3.84% and 5.23%
- Population Healthy Nuclei (%) [1, 8]: 52.88% and 47.06%
- Population Hoechst High Intensity Objects (%) [1, 8]: 0%
- Population Membrane Permeable-Phenotype (%) [1, 8]: 7.25% and 11.11%
- Population Mitotic Cells (%) [1, 8]: 35.44% and 32.88%
- Population Normal (%) [1, 8]: 100%
- Population Pyknosed Nuclei (%) [1, 8]: 43.29% and 47.71%
- Population Tubulin-Different-Phenotype (%) [1, 8]: 24.87% and 11.11%
- Total Cell Count [1, 8]: 365 and 153
- Population Apoptotic (%) [2, 3]: 11.84% and 26.37%
- Population Fragmented Nuclei (%) [2, 3]: 2.08% and 6.03%
- Population Healthy Nuclei (%) [2, 3]: 45.14% and 15.52%
- Population Hoechst High Intensity Objects (%) [2, 3]: 0.69% and 0%
- Population Membrane Permeable-Phenotype (%) [2, 3]: 1.54% and 0%
- Population Mitochondria Different-Phenotype (%) [2, 3]: 30.77% and 11.11%
- Population Mitotic Cells (%) [2, 3]: 88.16% and 73.63%
- Population Normal (%) [2, 3]: 99.31% and 100%
- Population Pyknosed Nuclei (%) [2, 3]: 52.78% and 78.45%
- Population Tubulin-Different-Phenotype (%) [2, 3]: 7.69% and 16.67%
- Total Cell Count [2, 3]: 290 and 116
- Population Apoptotic (%) [2, 4]: 21.29% and 10%
- Population Fragmented Nuclei (%) [2, 4]: 1.32% and 0.75%
- Population Hoechst High Intensity Objects (%) [2, 4]: 0.44% and 0%
- Population Membrane Permeable-Phenotype (%) [2, 4]: 0%
- Population Mitochondria Different-Phenotype (%) [2, 4]: 28.57% and 46.15%
- Population Mitotic Cells (%) [2, 4]: 78.71% and 90%
- Population Normal (%) [2, 4]: 99.56% and 100%
- Population Pyknosed Nuclei (%) [2, 4]: 67.98% and 89.55%
- Population Tubulin-Different-Phenotype (%) [2, 4]: 40% and 69.23%
- Total Cell Count [2, 4]: 229 and 134
- Population Apoptotic (%) [2, 5]: 18.67% and 32.22%
- Population Fragmented Nuclei (%) [2, 5]: 2.2% and 5.36%
- Population Hoechst High Intensity Objects (%) [2, 5]: 0.22% and 1.75%
- Population Membrane Permeable-Phenotype (%) [2, 5]: 1.8% and 0%
